What all share (format): functional
Assay [1] has as its system Staphylococcus aureus. The assay can be described thus: Antibacterial activity against Staphylococcus aureus RN4220 assessed as growth inhibition at 200 ug/ml after 16 hrs by spectrophotometric analysis. The following applies: RN4220, 16 h, read-out: GI. An outline of the steps:
(§1)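 Growth inhibition read as OD600 on 300 µL culture samples, with untreated control cultures taken as maximum growth. Percent inhibition = (OD600 control − OD600 treated) × 100 / OD600 control. Parent antibiotics and their conjugates were run in parallel at three concentrations per compound, in biological duplicate.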

Assay [2] concerns Escherichia coli. Description: Antibacterial activity against Escherichia coli DH5alpha assessed as growth inhibition at 2.5 ug/ml after 16 hrs by spectrophotometric method. The settings on record: DH5[alpha], read-out: GI. The method in brief:
as §1

Assay [3] relates to Escherichia coli. The assay can be described thus: Antibacterial activity against Escherichia coli DH5alpha assessed as growth inhibition at 10 ug/ml after 16 hrs by spectrophotometric method. The following applies: DH5[alpha], read-out: GI. The method in brief:
as §1

Assay [4] has as its system Staphylococcus aureus. The assay can be described thus: Antibacterial activity against Staphylococcus aureus RN4220 assessed as growth inhibition at 100 ug/ml after 16 hrs by spectrophotometric analysis. The following applies: RN4220, 16 h, read-out: GI. An outline of the steps:
as §1

Assay [5] relates to Bacillus subtilis. The assay can be described thus: Antibacterial activity against Bacillus subtilis 168 assessed as growth inhibition at 20 ug/ml after 16 hrs by spectrophotometric analysis. The following applies: subsp. subtilis str. 168, 16 h, read-out: GI. An outline of the steps: as §1
The subject of assay [6] is Bacillus subtilis. Description: Antibacterial activity against Bacillus subtilis 168 assessed as growth inhibition at 40 ug/ml after 16 hrs by spectrophotometric analysis. The settings on record: subsp. subtilis str. 168, 16 h, read-out: GI. An outline of the steps:
as §1

Assay [7] relates to Staphylococcus aureus. Description: Antibacterial activity against Staphylococcus aureus RN4220 assessed as growth inhibition at 50 ug/ml after 16 hrs by spectrophotometric analysis. The settings on record: RN4220, 16 h, read-out: GI. An outline of the steps: as §1
In assay [8] the test system is Escherichia coli. Description: Antibacterial activity against Escherichia coli DH5alpha assessed as growth inhibition at 5 ug/ml after 16 hrs by spectrophotometric method. The following applies: DH5[alpha], read-out: GI. An outline of the steps: as §1
In assay [9] the test system is Bacillus subtilis. Description: Antibacterial activity against Bacillus subtilis 168 assessed as growth inhibition at 10 ug/ml after 16 hrs by spectrophotometric analysis. The following applies: subsp. subtilis str. 168, 16 h, read-out: GI. The method in brief: as §1
Assay [10] concerns Escherichia coli. Description: Antibacterial activity against Escherichia coli DH5alpha assessed as growth inhibition at 75 ug/ml after 16 hrs by spectrophotometric method. The settings on record: DH5[alpha], read-out: GI. The method in brief:
as §1

The subject of assay [11] is Escherichia coli. Description: Antibacterial activity against Escherichia coli DH5alpha assessed as growth inhibition at 50 ug/ml after 16 hrs by spectrophotometric method. The settings on record: DH5[alpha], read-out: GI. The method in brief: as §1
The test system of assay [12] is Staphylococcus aureus. The assay can be described thus: Antibacterial activity against Staphylococcus aureus RN4220 assessed as growth inhibition at 150 ug/ml after 16 hrs by spectrophotometric analysis. The following applies: RN4220, 16 h, read-out: GI. The method in brief:
as §1

Assay [13] concerns Staphylococcus aureus. The assay can be described thus: Antibacterial activity against Staphylococcus aureus RN4220 assessed as growth inhibition at 75 ug/ml after 16 hrs by spectrophotometric analysis. The following applies: RN4220, 16 h, read-out: GI. The method in brief:
as §1

Assay [14] has as its system Staphylococcus aureus. Description: Antibacterial activity against Staphylococcus aureus RN4220 assessed as growth inhibition at 300 ug/ml after 16 hrs by spectrophotometric analysis. The settings on record: RN4220, 16 h, read-out: GI. An outline of the steps:
as §1

Assay [15] deals with Escherichia coli. Description: Antibacterial activity against Escherichia coli DH5alpha assessed as growth inhibition at 100 ug/ml after 16 hrs by spectrophotometric method. The following applies: DH5[alpha], read-out: GI. An outline of the steps:
as §1

The values below come from ChEMBL document CHEMBL3232791, “Synthesis and antibacterial evaluation of amino acid-antibiotic conjugates” (2014).

`CCn1cc(C(=O)O)c(=O)c2cnc(N3CCNCC3)nc21` [PIPEMIDIC ACID]: the inhibition of growth at 200 µg/mL in assay [1] came to 61.8%. Moreover, the inhibition of growth at 2.5 µg/mL in assay [2] was -13%. Moreover, the inhibition of growth at 10 µg/mL was determined as 7.89% in assay [3] and 18.2% in [9]. The inhibition of growth at 100 µg/mL in [4] was 44.4%. Further, the inhibition of growth at 20 µg/mL in assay [5] is 26%. Also, in assay [6], the inhibition of growth at 40 µg/mL was found to be 79.8%. Also, in [7], the inhibition of growth at 50 µg/mL was determined as 26.2%. In addition, the inhibition of growth at 5 µg/mL in assay [8] was -9.68%.

Consider `CCn1cc(C(=O)O)c(=O)c2cnc(N3CCN(C(=O)[C@H](Cc4ccccc4)NC(=O)OCc4ccccc4)CC3)nc21`, for which the inhibition of growth at 200 µg/mL in assay [1] was 72.9%. Moreover, the inhibition of growth at 2.5 µg/mL in assay [2] was -11.5%. Moreover, the inhibition of growth at 10 µg/mL in assay [3] amounted to 9.45%; in assay [9], 6.09%. Besides, the inhibition of growth at 100 µg/mL in assay [4] stood at 60.1%. The inhibition of growth at 20 µg/mL in [5] is 13.8%. Moreover, in [6], the inhibition of growth at 40 µg/mL was determined as 77%. In addition, in [7], the inhibition of growth at 50 µg/mL worked out at 49.6%. The inhibition of growth at 5 µg/mL in assay [8] is -6.38%.

Consider `Cc1ncc([N+](=O)[O-])n1CCOC(=O)CNC(=O)OCc1ccccc1`, for which the inhibition of growth at 75 µg/mL stood at 1.61% in assay [10] and 0.33% in assay [13]. Further, the inhibition of growth at 50 µg/mL in assay [11] came out at 8.23%. Moreover, the inhibition of growth at 150 µg/mL in assay [12] was determined as 23.5%. For the same molecule, the inhibition of growth at 300 µg/mL in assay [14] came out at 23.6%. The inhibition of growth at 100 µg/mL in assay [15] came out at 6.59%.

Turning to `CCn1cc(C(=O)O)c(=O)c2cnc(N3CCN(C(=O)[C@H](CCCCNC(=O)OCc4ccccc4)NC(=O)OCc4ccccc4)CC3)nc21`, in assay [1], the inhibition of growth at 200 µg/mL amounted to 52.4%. In addition, the inhibition of growth at 2.5 µg/mL in [2] is -13.2%. For the same molecule, the inhibition of growth at 10 µg/mL was -6.9% in assay [3] and -7.86% in assay [9]. Besides, the inhibition of growth at 100 µg/mL in [4] was 28.2%. For the same molecule, the inhibition of growth at 20 µg/mL in assay [5] was -4.87%. In addition, in [6], the inhibition of growth at 40 µg/mL is 89.9%. The inhibition of growth at 50 µg/mL in assay [7] was -20.2%. Moreover, the inhibition of growth at 5 µg/mL in assay [8] is -9.63%.

`Cc1ncc([N+](=O)[O-])n1CCOC(=O)[C@H](C)NC(=O)OCc1ccccc1`: the inhibition of growth at 75 µg/mL in [10] came to 3.79%; in assay [13], 8.86%. Moreover, the inhibition of growth at 50 µg/mL in assay [11] is 2.22%. For the same molecule, the inhibition of growth at 150 µg/mL in assay [12] was 22.5%. Also, the inhibition of growth at 300 µg/mL in assay [14] came out at 45.9%. Also, in assay [15], the inhibition of growth at 100 µg/mL is 8.28%.

On to `Cc1ncc([N+](=O)[O-])n1CCOC(=O)[C@@H](NC(=O)OCc1ccccc1)C(C)C`, for which the inhibition of growth at 75 µg/mL is 3.26% in [10] and -7.76% in assay [13]. For the same molecule, the inhibition of growth at 50 µg/mL in assay [11] was determined as 3.28%. The inhibition of growth at 150 µg/mL in assay [12] is -7.76%. Further, in assay [14], the inhibition of growth at 300 µg/mL was found to be 13.7%. For the same molecule, the inhibition of growth at 100 µg/mL in [15] was determined as 4.47%.

`Cc1ncc([N+](=O)[O-])n1CCOC(=O)[C@H](CCCCNC(=O)OCc1ccccc1)NC(=O)OCc1ccccc1`: the figures for the inhibition of growth at 75 µg/mL in assay [10] and in assay [13] were 62.5% and -2.96%, respectively. Further, the inhibition of growth at 50 µg/mL in [11] was found to be 51.9%. The inhibition of growth at 150 µg/mL in assay [12] is 22.3%. Besides, in assay [14], the inhibition of growth at 300 µg/mL stood at 68%. In assay [15], the inhibition of growth at 100 µg/mL came out at 70%.

As for `CCn1cc(C(=O)O)c(=O)c2cnc(N3CCN(C(=O)[C@H](C)NC(=O)OCc4ccccc4)CC3)nc21`, in assay [1], the inhibition of growth at 200 µg/mL was determined as 63%. For the same molecule, the inhibition of growth at 2.5 µg/mL in assay [2] was -12%. The figures for the inhibition of growth at 10 µg/mL in [3] and in [9] were 1.75% and 90.3%, respectively. Also, the inhibition of growth at 100 µg/mL in [4] was determined as 55.4%. For the same molecule, in assay [5], the inhibition of growth at 20 µg/mL worked out at 5.34%. In assay [6], the inhibition of growth at 40 µg/mL is 60.1%. Further, the inhibition of growth at 50 µg/mL in assay [7] was determined as 38%. The inhibition of growth at 5 µg/mL in assay [8] was -12.1%.
